The list is not random: actives were taken first. Their share in the collection is about 2.4%.
NR2E3 ag-1 – activates human NR2E3 receptor. Q9Y5X4. CHO-S Gal4-NCOR/VP16-NR2E3 two-hybrid, luciferase. inhibition of corepressor binding, % at 3.98 µM. 0.35% of 360,000 active. AID 602229;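 active = inhibition above the mean of all tested compounds plus 3 SD, cut at about 70% in these data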;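 note: higher means lower luciferase signal from less NR2E3 corepressor binding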
Target sequence (Q9Y5X4 whole entry, looked up, the tested form may be a part): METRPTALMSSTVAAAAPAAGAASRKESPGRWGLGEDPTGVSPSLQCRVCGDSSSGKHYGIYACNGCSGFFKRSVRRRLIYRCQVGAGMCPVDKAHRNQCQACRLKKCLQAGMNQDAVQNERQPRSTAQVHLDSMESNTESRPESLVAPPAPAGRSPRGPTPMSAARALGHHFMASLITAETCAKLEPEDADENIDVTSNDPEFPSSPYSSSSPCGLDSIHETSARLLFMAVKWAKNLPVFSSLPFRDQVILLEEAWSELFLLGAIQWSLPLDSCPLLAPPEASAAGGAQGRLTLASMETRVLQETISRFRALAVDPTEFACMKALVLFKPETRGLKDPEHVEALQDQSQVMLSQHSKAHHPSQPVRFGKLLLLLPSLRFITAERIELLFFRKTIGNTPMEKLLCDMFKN
MPTP inh – permeability transition pore inhibition. inhibition, % at 10 µM. isolated mouse mitochondria, Ca2+ swelling absorbance, 30 min. 1.4% of 360,000 active;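 active = inhibition of 50% or more, scaled per plate between neutral and stimulator controls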
NR2E3 ag-2 – NR2E3 (human) agonism | 0.12% of 320,000 active | inhibition of corepressor binding, % at 4.78 µM | Q9Y5X4 | AID 2300 | GST-NR2E3/biotin-RetCOR TR-FRET, 1536-well;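 active = percent inhibition above the cutoff of mean plus 3 SD of all tested compounds, set per screening campaign, cut at about 20% in these data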
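Material: NR2E3–RetCOR corepressor complex / Incubation: Compound–protein incubation for 5 h at 4 °C / Dosing: compound at 4.8 µM, single dose / Detection: time-resolved FRET / Benchmarks: high control biotin, low control 0.6% DMSO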
697 NFkB inh – lowers PMA/ionomycin-induced NF-kB signal in 697 B cells | 697 B-cell NF-kB luciferase reporter, 16 h | inhibition, % at 4 µM | 0.33% of 330,000 active | AID 435022; in the data active = inhibition above about 35%
aDG glyco up – alpha-DG glycosylation activation; Pro5-aDG cells, alpha-DG glycosylation AlphaScreen (IIH6); 0% Pro5, 100% B10-LARGE cell signal; activation, % at 10 µM; 0.22% of 360,000 active;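 active = activation of at least 8% versus controls, or a plate z-score of at least 8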;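 note: Pro5 are CHO cells carrying HIG-tagged alpha-DG that lacks glycosylation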
Jurkat NFkB inh – lowers PMA/ionomycin-induced NF-kB signal in Jurkat cells; 0.53% of 330,000 active; inhibition, % at 4 µM; PMA/ionomycin-induced NF-kB luciferase reporter, luminescence; in the data active = inhibition above about 50%
Rh123 counter – Rhodamine 123 counter-screen of mitochondrial pore hits | shares compounds with MPTP inh | isolated mitochondria, membrane potential, Rhodamine 123 fluorescence | inhibition, % at 10 µM | 78% of 5,000 active; in the data active = inhibition above about 22%
MPTP abs DR – dose response confirmation of mitochondrial permeability transition pore inhibitors. 58% of 780 active. shares compounds with MPTP inh. isolated mitochondria swelling, absorbance. IC50, µM; in the data active = IC50 below about 20 µM
MPTP counter DR – MPTP inhibitor counter-screen activity, dose response; shares compounds with MPTP inh; isolated mitochondria counterscreen, fluorescence read-out; IC50, µM; 49% of 780 active; AID 651564; in the data active = IC50 below about 80 µM
Each line names hits and unclear results; the compound was inactive in the other large screens (follow-up assays come after a bar, where shown).

O=C(Cc1ccc(Br)cc1)NCCc1ccc(Cl)cc1Cl	MPTP inh 50 | Rh123 counter 68
CCCOc1cccc(C(=O)NC(=S)Nc2ccc(N3CCN(C)CC3)cc2)c1	MPTP inh 76 | Rh123 counter inactive | MPTP abs DR 7.1 | MPTP counter DR 39
CCN1CCCC1Cn1cnc2c([nH]c3ccc(OC)cc32)c1=O (stereo unspecified)	none
O=C(OCc1cn([C@@H]2CN(C(=O)c3cccs3)[C@@H](c3ccc(Cl)cc3)C[C@H]2O)nn1)c1ccccc1	none (no result: NR2E3 ag-2, 697 NFkB inh, Jurkat NFkB inh)
CC(=O)Nc1ccc(S(=O)(=O)Nc2cccc(-c3nc4cc(C)ccc4o3)c2)cc1	MPTP inh 95.7, aDG glyco up 3.9 | Rh123 counter 74.3
Clc1cccc(CON/C=N/c2ncnc3sccc23)c1	none
CCOC(=O)C1(Cc2ccccc2)CCCN(Cc2cnn(CC)c2)C1 (stereo unspecified)	MPTP inh 64 | Rh123 counter inactive | MPTP abs DR inactive | MPTP counter DR inactive
CSc1nsc(/C=C/Nc2ccc(F)cc2)c1C#N	MPTP inh 60 | Rh123 counter 31
O=C1C(=O)c2ccccc2C(O)=C1C1CCC(c2ccc(Cl)cc2)CC1 (stereo unspecified)	MPTP inh 101.8 | Rh123 counter 92.9
Cc1cnc(CN(C)Cc2c(C(=O)N3CCc4ccccc4C3)nc3ccc(Cl)cn23)[nH]1	none
Cc1nc(N2CCCCC2)c2c(C)c(C(=O)Nc3cccc(C(F)(F)F)c3)sc2n1	MPTP inh 84.2 | Rh123 counter 49.3
COc1ccc(/C=C(\C#N)c2nc3ccc(C)cc3[nH]2)cc1Oc1ccc(C(F)(F)F)cc1[N+](=O)[O-]	none
Fc1ccc(NC(=S)Nc2cccc(Cl)c2)cc1	MPTP inh 86 | Rh123 counter 97
O=C(O)CCCCCN1C(=O)/C(=C\c2ccc(-c3ccc(Cl)cc3)o2)SC1=S	MPTP inh 88 | Rh123 counter 47
O=C(CN1CCN(S(=O)(=O)c2ccccc2F)CC1)Nc1ccnn1C1CCCC1	none
O=C(Nc1ccccc1C(=O)O)c1cc(S(=O)(=O)N2CCCCCC2)ccc1Cl	none
Cc1ccc(SCC(=O)Nc2cc([N+](=O)[O-])ccc2O)cc1	MPTP inh 102.2 | Rh123 counter 98.9
Cn1nc(C(C)(C)C)cc1NC(=O)Nc1cc(Cl)cc(Cl)c1	MPTP inh 84.4 | Rh123 counter 73.2
CNC(=S)Nc1cccc([N+](=O)[O-])c1	none
CC(C)(C)NC(=S)NNC(=O)[C@H]1C[C@@H]1c1ccccc1	none
C=CC(C)(C)c1c2occc2c(O)c2ccc(=O)oc12	MPTP inh 74 (no result: NR2E3 ag-2) | Rh123 counter 84
Cc1cc(Cl)ccc1Oc1ccccc1C(=O)CC#N	MPTP inh 66 | Rh123 counter 75
O=C(CSc1nc2ccccc2o1)Nc1nc2ccc(Br)cc2s1	none
O=C(c1ccc(F)cc1)C(C(=O)N1CCCCC1)n1ccccc1=O (stereo unspecified)	none
O=C(Nc1ccc(S(=O)(=O)N2CCOCC2)cc1)c1cc(-c2cc(Cl)ccc2O)n[nH]1	MPTP inh 75 | Rh123 counter 61
S=C(NCc1ccccc1)Nc1ccc(Oc2ccccc2)cc1	MPTP inh 86 | Rh123 counter 87
COc1ccc2nc(N3CCCCC3)c(/C=C3\SC(=S)NC3=O)cc2c1	MPTP inh 76 | Rh123 counter 44
CCn1nc([N+](=O)[O-])c(C(C#N)c2nc3cc(C(F)(F)F)ccc3s2)c(Cl)c1=O (stereo unspecified)	MPTP inh 113.9 | Rh123 counter inactive
COc1cc(CNC2CCCc3ccccc32)cc(OC)c1OC (stereo unspecified)	none
COc1cc(OC)c(N(C)S(=O)(=O)c2cccc(C(=O)NC3=NCCS3)c2)cc1Cl	none
CCOC(=O)[C@H]1[C@H]2COc3cc(OC)ccc3[C@@H]2N2C(=O)c3cc(F)c(F)cc3NC(=O)[C@@]12C	none
O=C(Cn1cnc2ccccc2c1=O)Nc1ccc2c(c1)OCO2	none
CCOC(=O)N1CCN(Cc2nc3c(c(=O)n(C)c(=O)n3C)n2CCCc2ccccc2)CC1	none
C=CCn1c(SCc2nc3ccccc3c(=O)[nH]2)nc2scc(C3CC3)c2c1=O	none
O=C(CCc1nc(-c2ccccc2F)no1)Nc1ccc(Oc2ccccc2)cc1	MPTP inh 107 | Rh123 counter 94
Clc1ccc2c(N/N=C/c3ccc(Br)cc3)ccnc2c1	MPTP inh 88.5 (no result: 697 NFkB inh, Jurkat NFkB inh) | Rh123 counter 73.5
Cc1oc(S(=O)(=O)N2CCCCC2)cc1NC(=O)Nc1ccc(F)cc1	MPTP inh 77 | Rh123 counter 87
OC(Cc1cccnc1)c1ccccc1 (stereo unspecified)	none (no result: NR2E3 ag-2, 697 NFkB inh, Jurkat NFkB inh)
COC(=O)c1ccc(C(=O)NC2CCSc3ccccc32)cc1 (stereo unspecified)	none
O=C(Nc1ccc([N+](=O)[O-])cc1)c1cc(Cl)sc1Cl	MPTP inh 89.4 | Rh123 counter 85.3
COc1ccc(Cl)cc1N1CCN(CCNC(=O)Nc2ccccc2C)CC1	MPTP inh 94 | Rh123 counter inactive | MPTP abs DR inactive | MPTP counter DR 32
CCN1CCN(CCCNC(=O)c2cc3c(s2)-c2ccccc2OC3)CC1	none
CCOC(=O)CCc1c(C)c2ccc(OC3CCCCC3=O)cc2oc1=O (stereo unspecified)	none
CC(C)S(=O)(=O)c1csc(NC(=O)Nc2cccc([N+](=O)[O-])c2)c1Cl	MPTP inh 83.6 | Rh123 counter 69.3
O=C(Nc1cccc([N+](=O)[O-])c1)C(=O)N1CCCCC1	none
COc1ccc(/C=N/Nc2cc(N3CCCC3)nc(N3CCCC3)n2)cc1	MPTP inh 77 | Rh123 counter 82
COc1ccc(-c2n(CC(=O)OC3CC(C)CCC3C(C)C)c3ccccc3[n+]2C)cc1 (stereo unspecified)	MPTP inh 50.2 (no result: NR2E3 ag-2, 697 NFkB inh, Jurkat NFkB inh) | Rh123 counter 94.4
Cc1cc(C)c(S(=O)(=O)/N=C2\C=C(NS(=O)(=O)c3ccccc3)C(=O)c3ccccc32)c(C)c1	MPTP inh 87.1 | Rh123 counter 35.3
CCCCNS(=O)(=O)c1ccc2nc(SCC(=O)Nc3sccc3C#N)[nH]c2c1	MPTP inh 79 | Rh123 counter inactive | MPTP abs DR 11 | MPTP counter DR <2.5
S=C(Nc1ccccc1)Nc1ccc(Cl)cc1Cl	MPTP inh 60.7 | Rh123 counter 79.3
CC1CCc2c(sc3nc(C4CC4)nc(N4CCN(C(=O)c5ccco5)CC4)c23)C1 (stereo unspecified)	MPTP inh 64.3 | Rh123 counter 68.5
Cc1c(NC(=O)CSCc2ccco2)c(=O)n(-c2ccccc2)n1C	none
C[C@H](CO)N1C[C@H](C)[C@@H](CN(C)C(=O)Nc2ccccc2)Oc2ccc(NS(=O)(=O)c3cn(C)cn3)cc2C1=O	none (no result: NR2E3 ag-2)
Cc1ccc(C)c(N2CCN(C(=O)c3ccc(CS(=O)(=O)c4ccccc4C)o3)CC2)c1	none
COC(=O)Cn1c(CN2CCC(Cc3ccccc3)CC2)nc2c1c(=O)n(C)c(=O)n2C	MPTP inh 56 | Rh123 counter 103
